This experiment has as its system HeLa. Description: Membranolytic activity in human HeLa cells expressing GFP after 5 mins by fluorescence leakage assay. It is filed as functional, cell-based. Summed up: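 GFP-expressing HeLa cells (1 × 10^4/well, grown 24 h) were treated with peptides at various concentrations in PBS for 5 min. Supernatant was collected after centrifugation at 1000g and its fluorescence read at 485/535 nm. 1% Triton X-100 defined 100% leakage, and LC50 was calculated from three independent experiments.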
Compound `CC(C)C[C@H](NC(=O)[C@H](CCCNC(=N)N)NC(=O)[C@H](CC(C)C)NC(=O)[C@H](CC(C)C)NC(=O)[C@H](CCCNC(=N)N)NC(=O)[C@H](CCCNC(=N)N)NC(=O)[C@H](CC(C)C)NC(=O)[C@H](CCCNC(=N)N)NC(=O)[C@H](CC(C)C)NC(=O)[C@H](CC(C)C)NC(=O)[C@H](CCCNC(=N)N)NC(=O)[C@H](CC(C)C)NC(=O)[C@H](CC(C)C)NC(=O)[C@H](CCCNC(=N)N)NC(=O)CNC(=O)CNC(=O)[C@@H](N)Cc1cnc[nH]1)C(N)=O` had an LC50 of 25.9 µM.
Take H-HGGKLLKLLKKLLKLLK-NH2: the LC50 is 3.6 µM.
Compound H-HGGKLLKLLKLKKLLKL-NH2 registered an LC50 of 38.8 µM.
H-HGGRLLRLLRRLLRLLR-NH2 yielded an LC50 of 3.9 µM.
